In the library only some 3.5% were active in any assay of this set; here they are far more common.
RGS4 pot – RGS4 potentiators or activators, primary screen, cell-based, HEK293 M3R inducible RGS4, calcium flux; carbachol calcium flux Fluo4; stronger effect = lower value; B-score at 10 µM; 0.92% of 310,000 active; AID 463111, 2010;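 active = B-score of the integrated calcium signal more than 4 SD below the library mean, with starting fluorescence not abnormally high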;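 also: negative B-score means reduced calcium response which marks RGS4 activation or potentiation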
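test system = HEK293 cells with stable M3R and inducible RGS4 | schedule = recording 10 s baseline at 1 Hz, 100 s post-agonist | technique = Fluo4-AM (2 µM) calcium-flux fluorescence, kinetic read | measure = Agonist-evoked peak-minus-minimum fluorescence over baseline, integrated ratio, B score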
MrgX1 PAM – positive allosteric modulators of MrgX1, primary screen, HEK293 cells, Fluo-4 calcium flux | B-score at 10 µM | AID 588675, 2011 | FDSS; stronger effect = higher value | 0.63% of 310,000 active | Mas-related G-protein coupled receptor member X1 (Homo sapiens), Q96LB2;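 active = plate-corrected calcium response at least 3 library SD above typical, normal starting fluorescence, not activating the receptor alone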;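 also: compound read alongside a low EC10 to EC30 dose of BAM8-22 agonist; peak minus trough fluorescence over baseline measured at the second addition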
Target sequence (Q96LB2 whole entry, looked up): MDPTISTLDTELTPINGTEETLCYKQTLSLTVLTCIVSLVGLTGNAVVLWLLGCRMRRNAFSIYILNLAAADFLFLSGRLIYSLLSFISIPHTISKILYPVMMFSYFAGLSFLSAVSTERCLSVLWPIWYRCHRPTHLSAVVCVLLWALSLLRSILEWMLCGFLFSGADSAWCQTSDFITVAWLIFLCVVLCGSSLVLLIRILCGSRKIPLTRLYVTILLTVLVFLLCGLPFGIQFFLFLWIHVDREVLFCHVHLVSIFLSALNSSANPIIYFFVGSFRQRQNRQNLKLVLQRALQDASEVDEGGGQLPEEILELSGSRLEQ
MrgX1 ag – agonists of human MrgX1 receptor, primary screen, HEK293 cells, Fluo-4 calcium flux | Mas-related G-protein coupled receptor member X1 (Homo sapiens), Q96LB2 | Fluo-4 calcium fluorescence, agonist mode; stronger effect = higher value | B-score at 10 µM | 0.44% of 310,000 active | AID 588627, 2011;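 active = calcium response B-score plate-corrected fluorescence ratio at least 3 library SD, with starting fluorescence B-score inside 5 SD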
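Assay system: stable human MrgX1 HEK293 cell line. Quantity: 15,000 cells per well. Schedule: cells plated overnight, dye loaded 0.5 h 37 °C, 0.5 h room temperature. Detection: Fluo-4 NW calcium-flux fluorescence, kinetic read. Read-out basis: peak-minus-minimum fluorescence over baseline, converted to B scores. Control set: positive and negative control wells on each plate.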
MrgX1 antagonist – antagonists of human MrgX1 receptor, primary screen, HEK293 cells, Fluo-4 calcium flux; 1.3% of 310,000 active; BAM8-22 antagonism; stronger effect = lower value; B-score at 10 µM; Mas-related G-protein coupled receptor member X1 (Homo sapiens), Q96LB2;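 active = calcium-response B-score plate-corrected more than 3 library SD below zero, starting fluorescence within 5 deviations, no agonist response on first addition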;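 also: peak minus trough fluorescence over baseline after final BAM8-22 challenge near maximal dose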
RGS4 inh – RGS4 inhibitors, primary screen, cell-based, HEK293 M3R inducible RGS4, calcium flux | Regulator of G-protein signaling 4 (Homo sapiens), P49798 | Fluo-4 calcium flux; stronger effect = higher value; triggered by carbachol at its EC20 | B-score at 10 µM | 0.45% of 310,000 active | AID 463165, 2010;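 active = B-score, a plate-corrected calcium signal, over three deviations above library mean, with baseline fluorescence within five deviations of library mean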;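 also: RGS4 expression induced by doxycycline in cells with stable M3 receptor; B-score is computed from the integrated fluorescence ratio over baseline after carbachol; higher B-score means a larger calcium signal and so more RGS4 inhibition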
Target sequence (P49798 whole entry, looked up): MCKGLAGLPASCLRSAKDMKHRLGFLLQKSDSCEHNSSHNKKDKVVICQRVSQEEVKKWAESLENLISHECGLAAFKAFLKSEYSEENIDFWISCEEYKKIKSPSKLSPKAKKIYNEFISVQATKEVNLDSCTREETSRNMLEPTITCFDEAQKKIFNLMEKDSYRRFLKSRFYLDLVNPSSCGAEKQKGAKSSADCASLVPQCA
Active calls of the source: *; i = inactive; nt = no result shown.

SMILES	RGS4 pot	MrgX1 PAM	MrgX1 ag	MrgX1 antagonist	RGS4 inh
C=CS(=O)(=O)c1ccc(Oc2ccc(S(=O)(=O)C=C)cc2)cc1	i	i	31.4*	i	21.2*
O=S(=O)(NCCN1CCCC1)c1ccc(Br)cc1	i	i	i	i	i
Cc1ccc(S(=O)(=O)NCCc2ccccc2)cc1	i	i	i	i	i
O=C(CN1C(=O)c2ccccc2S1(=O)=O)Nc1ccc(S(=O)(=O)Nc2ncccn2)cc1	i	nt	nt	nt	i
CCC(Sc1nc2ncccc2[nH]1)C(=O)NC1CCC(C)CC1 (configuration not stated)	i	i	i	i	i
N#C/C(=C(/O)c1cccc(F)c1)c1nc2ccccc2s1	i	i	i	i	i
COc1ccc(C(=O)N/N=C/c2sc3ccccc3c2O)cc1	i	i	39.4*	i	i
O=C(O)C(c1ccccc1)N1CCCCC1 (configuration not stated)	i	i	i	-4.74*	i
CCCC1(c2ccccc2)NC(=O)N(CC(=O)Nc2cc(C)ccc2OC)C1=O (configuration not stated)	i	i	i	i	i
Cc1cccc(NC(=O)CCc2nnc3ccc(NCc4ccco4)nn23)n1	i	i	i	i	i
c1ccc(-c2cn(-c3ccccc3)c3ncnc(N4CCCCC4)c23)cc1	i	i	i	i	i
Cc1ccc(C2=Nc3ccccc3N(C(=O)c3ccccc3)C(C)C2)cc1 (configuration not stated)	i	i	i	-8.87*	i
CCCCN(C(=O)c1cccc(S(=O)(=O)N2CCN(Cc3ccccc3)CC2)c1)c1ccccc1	i	i	i	-4.72*	i
O=C(Nc1cccc(O)c1)C1CC(c2ccc(Cl)cc2)=NO1 (configuration not stated)	i	i	i	i	i
CCC1Sc2ccc(S(=O)(=O)CCC(=O)Nc3cc(C)ccn3)cc2NC1=O (configuration not stated)	i	i	i	i	i
CN1CCN(c2ccc(NC(=O)c3ccc(Oc4ccccc4)cc3)cc2)CC1	-7.7*	i	i	i	i
CCOC(=O)[C@@H]1[C@H]2COc3cc(OC)ccc3[C@@H]2N2C(=O)N(c3ccc(Br)cc3)C(=O)[C@]12C	i	i	i	i	i
O=C(CNc1ccc(Cl)cc1)c1ccc(Br)cc1	i	i	i	i	i
CCCCC1C(=O)CC[C@H]2[C@@H]1CC(=O)[C@@H]2C/C=C\CCCC(=O)O (some centres not stated)	i	i	i	i	i
Cc1cc(-c2ccccc2)nc2cc(C(=O)N(Cc3ccccc3)Cc3ccccc3)nn12	-7.9*	i	i	i	i
COc1ccc(N2CCN(C(=O)c3ccc4c(c3)NC(=O)C(CSCc3cccc(F)c3)N4)CC2)cc1 (configuration not stated)	i	i	36.3*	i	i
Oc1ccc(Nc2nc(NCC3CCCO3)c3ccccc3n2)cc1 (configuration not stated)	i	nt	nt	nt	i
CCN1CCN(c2ccc(S(=O)(=O)N3CCCCC3)cc2NC(=O)c2ccc([N+](=O)[O-])s2)CC1	i	i	i	i	i
COc1ccc(OCC(=O)NNC(=S)NC(=O)C2CCCCC2)cc1	i	i	50*	i	i
CN(C)CC/C=C1/c2ccccc2Sc2c(O)cc(Cl)cc21	-7.34*	i	i	i	i
SMILES	RGS4 pot	MrgX1 PAM	MrgX1 ag	MrgX1 antagonist	RGS4 inh
O=C(CN(c1cccc(Cl)c1)S(=O)(=O)c1ccc(Cl)cc1)N1CCc2ccccc2C1	i	i	i	i	i
Cc1ccc(C(=O)Nc2nnc(S(=O)(=O)N3CCC(C)CC3)s2)cc1	i	i	i	-6.36*	i
COC(=O)/C=C1/S/C(=N/NC(=O)c2ccccc2C)NC1=O	i	i	i	-8.23*	i
CCN(C(=O)COC(=O)c1cc(-c2ccccc2)nc2ccc(Br)cc12)C1CCS(=O)(=O)C1 (configuration not stated)	i	i	i	i	i
CCN(CC)CCNC(=O)c1ccc(NC(=O)c2cn(-c3ccccc3)nc2-c2cccs2)cc1	-8.07*	i	i	i	i
COc1ccc(/C=N/OC/C(O)=C(\C#N)c2nc3ccccc3[nH]2)cc1	i	i	i	-5.62*	i
Cc1cccc(C)c1NC1=NCCCCC1	i	i	i	i	i
CCN(CC)c1ccc(/C=C2\SC(N)=NC2=O)cc1	i	i	33.1*	i	i
COc1cc(/C=C2\C(=N)N3N=CSC3=NC2=O)cc(Br)c1OC(=O)c1ccco1	i	i	34.1*	i	i
Cc1ccc(-c2csc(NC(=O)c3ccc(C)o3)n2)cc1	i	i	i	i	i
CCN1C(=O)/C(=C/N2CCc3ccccc32)SC1=S	i	i	33.9*	i	i
CCCc1nn(C)c(C(=O)Nc2ccc3ccccc3c2)c1Cl	i	i	i	i	i
Nc1nc(CN2CCN(Cc3ccccc3)CC2)nc(Nc2ccc3c(c2)OCCO3)n1	i	i	i	i	i
CCOc1ccc(OCC)c(-c2c(=O)n(OCc3ccccc3C(=O)OC)c3ccccc3[n+]2[O-])c1	i	i	i	i	i
O=C(CN(Cc1ccc(F)cc1)C(=O)Cn1nnc2ccccc21)NCC1CCCO1 (configuration not stated)	i	16.5*	i	i	i
Cc1ccc(C2=CC(C)(c3ccc(C)cc3)Nc3nc(C(F)(F)F)nn32)cc1 (configuration not stated)	-7.02*	i	i	i	i
COc1ccc(CN(C(=O)CN2C(=O)c3ccccc3S2(=O)=O)C(C(=O)NCC2CCCO2)c2ccco2)cc1 (configuration not stated)	i	i	i	i	i
CCCn1c(N2CCN(Cc3ccc(Cl)cc3)CC2)nc2ccccc21	i	i	29.7*	i	i
CC1Nc2ncnc(N3CCc4ccccc4C3)c2N(Cc2ccc(Br)cc2)C1=O (configuration not stated)	-8.96*	i	i	i	i
COCCN(CCOC)S(=O)(=O)c1ccc(Cl)nc1	i	i	i	i	i
COc1cc(/C=N/Nc2ccc(C(F)(F)F)cn2)ccc1O	i	7.51*	i	i	i
CSc1ncccc1C(=O)NCCc1ccccc1	i	i	i	i	i
